Measurements taken from ChEMBL document CHEMBL1151961, “14,15-Epoxyeicosa-5,8,11-trienoic acid (14,15-EET) surrogates containing epoxide bioisosteres: influence upon vascular relaxation and soluble epoxide hydrolase inhibition” (J Med Chem, 2009).

What was measured:
[1] = Vasorelaxant activity against U46619-induced contraction in bovine coronary artery ring at 10 uM treated after U46619 challenge; assay type: functional, Bos taurus; set-up: scale not given: the % may be the effect or the level left
[2] = molecular target: T1, Bifunctional epoxide hydrolase 2 (Homo sapiens, UniProt P34913); assay: Inhibition of human recombinant soluble epoxide hydrolase expressed in baculovirus system assessed as appearance of 6-methoxynaphthaldehyde product by fluorescent-based assay
T1 sequence (P34913 whole entry): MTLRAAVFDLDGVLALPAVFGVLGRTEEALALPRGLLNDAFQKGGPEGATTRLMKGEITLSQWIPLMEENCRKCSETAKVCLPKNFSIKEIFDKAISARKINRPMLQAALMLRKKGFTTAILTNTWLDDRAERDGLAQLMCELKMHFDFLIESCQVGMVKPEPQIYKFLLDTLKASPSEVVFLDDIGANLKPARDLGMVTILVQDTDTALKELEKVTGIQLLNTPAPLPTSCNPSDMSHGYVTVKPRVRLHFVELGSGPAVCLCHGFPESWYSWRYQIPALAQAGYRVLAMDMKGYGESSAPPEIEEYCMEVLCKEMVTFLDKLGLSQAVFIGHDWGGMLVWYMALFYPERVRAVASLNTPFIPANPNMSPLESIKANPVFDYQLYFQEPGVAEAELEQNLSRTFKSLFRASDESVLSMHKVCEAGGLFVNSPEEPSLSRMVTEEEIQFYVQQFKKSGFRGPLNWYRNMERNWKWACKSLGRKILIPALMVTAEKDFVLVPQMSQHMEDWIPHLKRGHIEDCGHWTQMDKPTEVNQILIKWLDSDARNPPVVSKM

[3] = Vasorelaxant activity against U46619-induced contraction in bovine coronary artery ring treated after U46619 challenge; assay type: functional, tissue-based; details: Bos taurus
In short: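 Bioassay run 3-5 times (n = 3-5); reported values are means, ±10% SD.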

[4] = Vasorelaxant activity against U46619-induced contraction in bovine coronary artery ring at 10 uM treated after U46619 challenge; set-up: scale not given: the % may be the effect or the level left

SMILES | IC50 [2] [µM] | EC50 ([3]; read-out: EC50) [µM] | EC50 ([3]; read-out: ED50 (the source's name)) [µM] | Activity [1] [%] | Activity [4] [%]
CCCCCCC(=O)NCCCCCCCC#CCCCC(=O)O | 0.272 | 5.7 |  | 69 | 
CCCCCNC(=S)NCCCC/C=C\CCCCCCC(=O)O | 0.77 | 1.5 |  | 99 | 
CCCCCNC(=O)NCCCCC#CCCCCCCC(=O)O | 0.043 | 3.1 |  | 62 | 
CCCCCNC(=O)NCCCCCCC/C=C\CCCC(=O)O | 0.793 | 5.6 |  | 66 | 
CCCCCNC(=O)NCCCC/C=C\CCC(=O)O | 1.36 | > 10 |  | 16 | 
CCCCCNC(=O)NCCCCC#CCCC(=O)O | 8.11 | > 10 |  | 46 | 
CCCCNC(=O)NCCCCC/C=C\CCCCCCC(=O)OC | 0.152 | 4.6 |  | 84 | 
CCCCCNC(=O)NCCCC/C=C\CCCCCCC(=O)O | 0.046 | 7.5 |  | 63 | 
CCCCCNC(=O)OCCCC/C=C\CCCCCCC(=O)O | 3.48 | 9.3 |  | 53 | 
CCCCCc1ccc(CCCC/C=C\CCCCCCC(=O)O)o1 | 7.15 | > 10 |  | 11 | 
CCCCCC1CN=C(CCCC/C=C\CCCCCCC(=O)OC)O1 (stereo unspecified) | 0.688 | > 10 |  | 33 | 
CCCCNC(=O)C(=O)NCCCC/C=C\CCCCCCC(=O)O | 58.7 | 1.7 |  | 89 | 
CCNC(=O)NCCCC/C=C\CCCCCCCCCC(=O)O | 2.6 | > 10 |  | 50 | 
CCCCCNC(=O)NOCCC/C=C\CCCCCCC(=O)O | 1.37 | 3.7 |  | 87 | 
CCCCCc1cn(CCCC/C=C\CCCCCCC(=O)[O-])nn1.[Na+] | 17.8 | 6.2 |  | 65 | 
CCCCCN(C)C(=O)N(C)CCCCCCCC#CCCCC(=O)O | 11.1 | 2.3 |  | 77.5 | 
CCCCC[C@@H]1O[C@@H]1C/C=C\C/C=C\C/C=C\CCCC(=O)O (relative stereo) |  |  | 2.2 |  | 85

Further lines, with some results ahead:

IC50 [2] [µM] | EC50 ([3]; read-out: EC50) [µM] | EC50 ([3]; read-out: ED50 (the source's name)) [µM] | SMILES | Activity [1] [%] | Activity [4] [%]
13.9 | > 10 |  | CCCCCCN(C)C(=O)CCCC/C=C\CCCCCCC(=O)O | 12 | 
8.48 | 3.2 |  | CCCCCN(C)C(=O)N(C)CCCC/C=C\CCCCCCC(=O)O | 83 | 
17.6 | 4.4 |  | CCCCN(C)C(=O)C(=O)N(C)CCCC/C=C\CCCCCCC(=O)O | 70 | 
11.2 | 4.3 |  | CCCCCCC(=O)N(C)CCCC/C=C\CCCCCCC(=O)O | 64.5 | 
0.0485 | > 10 |  | CCCCCNC(=O)NCCCC/C=C/CCCCCCC(=O)O | 29 | 
19 | 1.7 |  | CCCCCCC(=O)N(CCCC/C=C\CCCCCCC(=O)O)C(C)C | 100 | 
0.016 | 3.5 |  | CCCCCCNC(=O)NCCC/C=C\CCCCCCC(=O)O | 86 | 
0.079 | 6.1 |  | CCCCCCC(=O)NCCCC/C=C\CCCCCCC(=O)O | 64.5 | 
0.066 | 4.9 |  | CCCCCCNC(=O)CCCC/C=C\CCCCCCC(=O)O | 74 | 
0.0715 | 7.6 |  | CCCCCNC(=O)N(C)CCCC/C=C\CCCCCCC(=O)O | 59 | 
1.45 | 3.2 |  | CCCCCN(C)C(=O)NCCCC/C=C\CCCCCCC(=O)O | 88 | 
2.83 | 8.3 |  | CCCCCOC(=O)NCCCC/C=C\CCCCCCC(=O)O | 64 | 
